From ChEMBL document CHEMBL1157589, “Antifungal 3,5-disubstituted furanones: From 5-acyloxymethyl to 5-alkylidene derivatives” (Bioorg Med Chem, 2010)
Values after ≈ are worked out from the molar mass of the structure shown.

What follows are compounds tested on Candida albicans (assay: Antifungal activity against Candida albicans ATCC 90028 after 48 hrs by microdilution method). Settings: ATCC 90028, 48 h; call rule not given here.
Format: functional
Summary of the method: (§1)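 Yeasts held on Sabouraud dextrose agar. MIC by NCCLS M27-A broth microdilution in RPMI 1640 with L-glutamine, buffered with 0.165 M MOPS to pH 7.0. Compounds in DMSO (≤2% final), twofold dilutions 500–0.48. Final inoculum 5 × 10³ ± 0.2 cfu mL⁻¹. Incubated at 35 °C; absorbance at 540 nm read at 24 and 48 h. MIC is 80% growth inhibition versus control; run twice in duplicate.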

MIC80	SMILES
3.9 µM (≈ 1.52 µg/mL)	O=C1OC(COc2ccc(C(=O)O)cc2)C=C1c1ccc(Br)cc1 (stereo unspecified)
> 125 µM	COC(=O)/C=C1\C=C(c2ccc(Br)cc2)C(=O)O1

These compounds were tested on Clavispora lusitaniae (assay: Antifungal activity against Candida lusitaniae 2446/I after 24 hrs by microdilution method). Settings: not given.
Format: functional
Summary of the method: as §1

MIC80	SMILES
3.9 µM (≈ 1.52 µg/mL)	O=C1OC(COc2ccc(C(=O)O)cc2)C=C1c1ccc(Br)cc1 (stereo unspecified)
> 125 µM	COC(=O)/C=C1\C=C(c2ccc(Br)cc2)C(=O)O1

Each compound was assayed on Lichtheimia corymbifera (assay: Antifungal activity against Absidia corymbifera 272 after 24 hrs by microdilution method). Settings: Lichtheimia corymbifera, 272, 24 h.
Format: functional
Summary of the method: (§2)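 Filamentous strains held on Sabouraud dextrose agar. NCCLS M27-A broth microdilution in RPMI 1640 with L-glutamine and 0.165 M MOPS, pH 7.0. DMSO diluent ≤2% final; twofold dilutions 500–0.48. Inoculum 5 × 10³ ± 0.2 cfu mL⁻¹ final.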

MIC80	SMILES
15.6 µM (≈ 6.08 µg/mL)	O=C1OC(COc2ccc(C(=O)O)cc2)C=C1c1ccc(Br)cc1 (stereo unspecified)
> 125 µM	COC(=O)/C=C1\C=C(c2ccc(Br)cc2)C(=O)O1

Each compound was assayed on Trichophyton mentagrophytes (assay: Antifungal activity against Trichophyton mentagrophytes 445 after 72 hrs by microdilution method). Settings: Trichophyton mentagrophytes, 445, 72 h.
Format: functional
Summary of the method: (§3)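 Dermatophyte held on Sabouraud dextrose agar. M27-A microdilution in MOPS-buffered (0.165 M, pH 7.0) RPMI 1640 with L-glutamine. DMSO ≤2% final; twofold dilutions 500–0.48. Inoculum 5 × 10³ ± 0.2 cfu mL⁻¹ final. Incubated at 35 °C; MIC read visually at 72 and 120 h as 80% inhibition of control growth; determined twice in duplicate.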

MIC80	SMILES
0.97 µM (≈ 0.378 µg/mL)	O=C1OC(COc2ccc(C(=O)O)cc2)C=C1c1ccc(Br)cc1 (stereo unspecified)
> 125 µM	COC(=O)/C=C1\C=C(c2ccc(Br)cc2)C(=O)O1

The compounds below were run on Nakaseomyces glabratus (assay: Antifungal activity against Candida glabrata 20/I after 48 hrs by microdilution method). Settings: not given.
Format: functional
Summary of the method: as §1

MIC80	SMILES
1.95 µM (≈ 0.759 µg/mL)	O=C1OC(COc2ccc(C(=O)O)cc2)C=C1c1ccc(Br)cc1 (stereo unspecified)
> 125 µM	COC(=O)/C=C1\C=C(c2ccc(Br)cc2)C(=O)O1

Each compound was assayed on Candida tropicalis (assay: Antifungal activity against Candida tropicalis 156 after 24 hrs by microdilution method). Settings: Candida tropicalis, 156, 24 h.
Format: functional
Summary of the method: as §1

MIC80	SMILES
3.9 µM (≈ 1.52 µg/mL)	O=C1OC(COc2ccc(C(=O)O)cc2)C=C1c1ccc(Br)cc1 (stereo unspecified)
> 125 µM	COC(=O)/C=C1\C=C(c2ccc(Br)cc2)C(=O)O1

These compounds were tested on HeLa S3 (assay: Cytostatic activity against human HeLaS3 cells after 48 hrs by XTT assay). Settings: Homo sapiens, HeLa S3, 48 h; read-out: IC50.

IC50	SMILES
2.69 µM	O=C1OC(COc2ccc(C(=O)O)cc2)C=C1c1ccc(Br)cc1 (stereo unspecified)

Same assay, conditions: hela s3

IC50	SMILES
Not Active	COC(=O)/C=C1\C=C(c2ccc(Br)cc2)C(=O)O1

Each compound was assayed on CCRF-CEM (assay: Cytostatic activity against human CCRF-CEM cells after 72 hrs by XTT assay). Settings: Homo sapiens, CCRF-CEM, 72 h; read-out: IC50.
Format: functional, cell-based
Summary of the method: (§4)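 Leukemia cells (L1210 ATCC CCL 219, CCRF-CEM ATCC CCL 119, HL-60 ATCC CCL 240) grown in 24-well plates in RPMI 1640 with fetal calf serum. Growth assessed 72 h after drug addition. Viability measured by XTT spectrophotometric assay; potency given as IC50.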

IC50	SMILES
8.7 µM	O=C1OC(COc2ccc(C(=O)O)cc2)C=C1c1ccc(Br)cc1 (stereo unspecified)

Same assay, conditions: ccrf-cem

IC50	SMILES
Not Active	COC(=O)/C=C1\C=C(c2ccc(Br)cc2)C(=O)O1

The compounds below were run on Nakaseomyces glabratus (assay: Antifungal activity against Candida glabrata 20/I after 24 hrs by microdilution method). Settings: not given.
Format: functional
Summary of the method: as §1

MIC80	SMILES
0.97 µM (≈ 0.378 µg/mL)	O=C1OC(COc2ccc(C(=O)O)cc2)C=C1c1ccc(Br)cc1 (stereo unspecified)
> 125 µM	COC(=O)/C=C1\C=C(c2ccc(Br)cc2)C(=O)O1

The compounds below were run on Pichia kudriavzevii (assay: Antifungal activity against Candida krusei E28 after 24 hrs by microdilution method). Settings: E28, 24 h.
Format: functional
Summary of the method: as §1

MIC80	SMILES
7.81 µM (≈ 3.04 µg/mL)	O=C1OC(COc2ccc(C(=O)O)cc2)C=C1c1ccc(Br)cc1 (stereo unspecified)
> 125 µM	COC(=O)/C=C1\C=C(c2ccc(Br)cc2)C(=O)O1

Each compound was assayed on Clavispora lusitaniae (assay: Antifungal activity against Candida lusitaniae 2446/I after 48 hrs by microdilution method). Settings: not given.
Format: functional
Summary of the method: as §1

MIC80	SMILES
7.81 µM (≈ 3.04 µg/mL)	O=C1OC(COc2ccc(C(=O)O)cc2)C=C1c1ccc(Br)cc1 (stereo unspecified)
> 125 µM	COC(=O)/C=C1\C=C(c2ccc(Br)cc2)C(=O)O1

What follows are compounds tested on Candida albicans (assay: Antifungal activity against Candida albicans ATCC 44859 after 24 hrs by microdilution method). Settings: ATCC 44859, 24 h.
Format: functional
Summary of the method: as §1

MIC80	SMILES
0.48 µM (≈ 0.187 µg/mL)	O=C1OC(COc2ccc(C(=O)O)cc2)C=C1c1ccc(Br)cc1 (stereo unspecified)
> 125 µM	COC(=O)/C=C1\C=C(c2ccc(Br)cc2)C(=O)O1

What follows are compounds tested on Pichia kudriavzevii (assay: Antifungal activity against Candida krusei ATCC 6258 after 24 hrs by microdilution method). Settings: ATCC 6258, 24 h.
Format: functional
Summary of the method: as §1

MIC80	SMILES
7.81 µM (≈ 3.04 µg/mL)	O=C1OC(COc2ccc(C(=O)O)cc2)C=C1c1ccc(Br)cc1 (stereo unspecified)
> 125 µM	COC(=O)/C=C1\C=C(c2ccc(Br)cc2)C(=O)O1

These compounds were tested on Lichtheimia corymbifera (assay: Antifungal activity against Absidia corymbifera 272 after 48 hrs by microdilution method). Settings: Lichtheimia corymbifera, 272, 48 h.
Format: functional
Summary of the method: as §2

MIC80	SMILES
62.5 µM (≈ 24.3 µg/mL)	O=C1OC(COc2ccc(C(=O)O)cc2)C=C1c1ccc(Br)cc1 (stereo unspecified)
> 125 µM	COC(=O)/C=C1\C=C(c2ccc(Br)cc2)C(=O)O1

The compounds below were run on L1210 (assay: Cytostatic activity against mouse L1210 cells after 72 hrs by XTT assay). Settings: Mus musculus, L1210, 72 h; read-out: IC50.
Format: functional, cell-based
Summary of the method: as §4

IC50	SMILES
12.3 µM	O=C1OC(COc2ccc(C(=O)O)cc2)C=C1c1ccc(Br)cc1 (stereo unspecified)

Same assay, conditions: l1210

IC50	SMILES
Not Active	COC(=O)/C=C1\C=C(c2ccc(Br)cc2)C(=O)O1

Each compound was assayed on Candida parapsilosis (assay: Antifungal activity against Candida parapsilosis ATCC 22019 after 48 hrs by microdilution method). Settings: Lodderomyces parapsilosis, ATCC 22019, 48 h.
Format: functional
Summary of the method: as §1

MIC80	SMILES
15.6 µM (≈ 6.08 µg/mL)	O=C1OC(COc2ccc(C(=O)O)cc2)C=C1c1ccc(Br)cc1 (stereo unspecified)
> 125 µM	COC(=O)/C=C1\C=C(c2ccc(Br)cc2)C(=O)O1

These compounds were tested on Trichophyton mentagrophytes (assay: Antifungal activity against Trichophyton mentagrophytes 445 after 120 hrs by microdilution method). Settings: Trichophyton mentagrophytes, 445, 120 h.
Format: functional
Summary of the method: as §3

MIC80	SMILES
0.97 µM (≈ 0.378 µg/mL)	O=C1OC(COc2ccc(C(=O)O)cc2)C=C1c1ccc(Br)cc1 (stereo unspecified)
> 125 µM	COC(=O)/C=C1\C=C(c2ccc(Br)cc2)C(=O)O1

What follows are compounds tested on Candida albicans (assay: Antifungal activity against Candida albicans ATCC 90028 after 24 hrs by microdilution method). Settings: ATCC 90028, 24 h.
Format: functional
Summary of the method: as §1

MIC80	SMILES
0.97 µM (≈ 0.378 µg/mL)	O=C1OC(COc2ccc(C(=O)O)cc2)C=C1c1ccc(Br)cc1 (stereo unspecified)
> 125 µM	COC(=O)/C=C1\C=C(c2ccc(Br)cc2)C(=O)O1

Each compound was assayed on HL-60 (assay: Cytostatic activity against human HL60 cells after 72 hrs by XTT assay). Settings: Homo sapiens, HL-60, 72 h; read-out: IC50.
Format: functional, cell-based
Summary of the method: as §4

IC50	SMILES
19.4 µM	O=C1OC(COc2ccc(C(=O)O)cc2)C=C1c1ccc(Br)cc1 (stereo unspecified)

Same assay, conditions: hl-60

IC50	SMILES
Not Active	COC(=O)/C=C1\C=C(c2ccc(Br)cc2)C(=O)O1

Each compound was assayed on Aspergillus fumigatus (assay: Antifungal activity against Aspergillus fumigatus 231 after 24 hrs by microdilution method). Settings: Aspergillus fumigatus, 231, 24 h.
Format: functional
Summary of the method: as §2

MIC80	SMILES
1.95 µM (≈ 0.759 µg/mL)	O=C1OC(COc2ccc(C(=O)O)cc2)C=C1c1ccc(Br)cc1 (stereo unspecified)
> 125 µM	COC(=O)/C=C1\C=C(c2ccc(Br)cc2)C(=O)O1

The compounds below were run on Trichosporon beigelii (assay: Antifungal activity against Trichosporon beigelii 1188 after 24 hrs by microdilution method). Settings: Trichosporon beigelii, 1188, 24 h.
Format: functional
Summary of the method: as §1

MIC80	SMILES
7.81 µM (≈ 3.04 µg/mL)	O=C1OC(COc2ccc(C(=O)O)cc2)C=C1c1ccc(Br)cc1 (stereo unspecified)
> 125 µM	COC(=O)/C=C1\C=C(c2ccc(Br)cc2)C(=O)O1

The compounds below were run on Pichia kudriavzevii (assay: Antifungal activity against Candida krusei ATCC 6258 after 48 hrs by microdilution method). Settings: ATCC 6258, 48 h.
Format: functional
Summary of the method: as §1

MIC80	SMILES
15.6 µM (≈ 6.08 µg/mL)	O=C1OC(COc2ccc(C(=O)O)cc2)C=C1c1ccc(Br)cc1 (stereo unspecified)
> 125 µM	COC(=O)/C=C1\C=C(c2ccc(Br)cc2)C(=O)O1

What follows are compounds tested on Candida parapsilosis (assay: Antifungal activity against Candida parapsilosis ATCC 22019 after 24 hrs by microdilution method). Settings: Lodderomyces parapsilosis, ATCC 22019, 24 h.
Format: functional
Summary of the method: as §1

MIC80	SMILES
7.81 µM (≈ 3.04 µg/mL)	O=C1OC(COc2ccc(C(=O)O)cc2)C=C1c1ccc(Br)cc1 (stereo unspecified)
> 125 µM	COC(=O)/C=C1\C=C(c2ccc(Br)cc2)C(=O)O1

These compounds were tested on Candida albicans (assay: Antifungal activity against Candida albicans ATCC 44859 after 48 hrs by microdilution method). Settings: ATCC 44859, 48 h.
Format: functional
Summary of the method: as §1

MIC80	SMILES
1.95 µM (≈ 0.759 µg/mL)	O=C1OC(COc2ccc(C(=O)O)cc2)C=C1c1ccc(Br)cc1 (stereo unspecified)
> 125 µM	COC(=O)/C=C1\C=C(c2ccc(Br)cc2)C(=O)O1

Each compound was assayed on Trichosporon beigelii (assay: Antifungal activity against Trichosporon beigelii 1188 after 48 hrs by microdilution method). Settings: Trichosporon beigelii, 1188, 48 h.
Format: functional
Summary of the method: as §1

MIC80	SMILES
15.6 µM (≈ 6.08 µg/mL)	O=C1OC(COc2ccc(C(=O)O)cc2)C=C1c1ccc(Br)cc1 (stereo unspecified)
> 125 µM	COC(=O)/C=C1\C=C(c2ccc(Br)cc2)C(=O)O1

What follows are compounds tested on Pichia kudriavzevii (assay: Antifungal activity against Candida krusei E28 after 48 hrs by microdilution method). Settings: E28, 48 h.
Format: functional
Summary of the method: as §1

MIC80	SMILES
15.6 µM (≈ 6.08 µg/mL)	O=C1OC(COc2ccc(C(=O)O)cc2)C=C1c1ccc(Br)cc1 (stereo unspecified)
> 125 µM	COC(=O)/C=C1\C=C(c2ccc(Br)cc2)C(=O)O1

Each compound was assayed on Aspergillus fumigatus (assay: Antifungal activity against Aspergillus fumigatus 231 after 48 hrs by microdilution method). Settings: Aspergillus fumigatus, 231, 48 h.
Format: functional
Summary of the method: as §2

MIC80	SMILES
3.9 µM (≈ 1.52 µg/mL)	O=C1OC(COc2ccc(C(=O)O)cc2)C=C1c1ccc(Br)cc1 (stereo unspecified)
> 125 µM	COC(=O)/C=C1\C=C(c2ccc(Br)cc2)C(=O)O1

The compounds below were run on Candida tropicalis (assay: Antifungal activity against Candida tropicalis 156 after 48 hrs by microdilution method). Settings: Candida tropicalis, 156, 48 h.
Format: functional
Summary of the method: as §1

MIC80	SMILES
7.81 µM (≈ 3.04 µg/mL)	O=C1OC(COc2ccc(C(=O)O)cc2)C=C1c1ccc(Br)cc1 (stereo unspecified)
> 125 µM	COC(=O)/C=C1\C=C(c2ccc(Br)cc2)C(=O)O1
